# Assay results from different studies.
# Compare with care: the assays were run in different laboratories.
# Matrix: plasma
# Route: oral
Compound,test system,setting,bioavailability
CC(/C=C/C=C(\C)C(=O)O)=C\C=C\C=C(C)\C=C\C=C(/C)C(=O)O,female Wistar rat,20 mg/kg,55 to 66%
CC(=O)CC(=O)C1CC(C)C(=O)C1=O (stereo not shown),male Sprague-Dawley rat,100 mg/kg,100%
O=C(C=Cc1ccccc1)Nc1cc(-c2ccnc(N3CCC(O)CC3)c2)ccn1,female Sprague-Dawley rat,50 mg/kg,~38.5%
O=C1CC[C@H](N2Cc3cc(N4CCN(CC5CCN(c6ccc([C@@H]7c8ccc(O)cc8CC[C@@H]7c7ccccc7)cc6)CC5)CC4)ccc3C2=O)C(=O)N1,female Sprague-Dawley rat,20 mg/kg,24.2%
Nc1ccc(/C=C/C(=O)NCc2cc3cc(-c4ccc(C(=O)N5CCC(F)(F)CC5)cc4)cc(-c4ccc(F)cc4)c3o2)cn1,rat,3 mg/kg,19.6%
CN1Cc2c(N)cccc2C(=O)N1C1CCC(=O)NC1=O (stereo not shown),male Sprague-Dawley rat,3 mg/kg,82.5%
Cc1c(C(=O)O)ccc2c3n(nc12)[C@@H]1[C@H](C3)N(CC2CC2)[C@@]2(C(=O)Nc3cc(Cl)ccc32)[C@H]1c1cccc(Cl)c1F,male rat,2 mg/kg,55%
N#C[C@@]12C[C@@H]1[C@@H](n1cnc3c(N[C@@H](C4CCC4)C4CC4)nc(I)nc31)[C@H](O)[C@@H]2O,male Wistar rat,1 mg/kg,7.18%
CC1(CN)CCN(c2cnc3c(Sc4ccncc4Cl)n[nH]c3n2)CC1,male Sprague-Dawley rat,10 mg/kg,42.5%
CC(=Nc1ccc(N=Cc2cnccn2)cc1)N(C)C,male Sprague-Dawley rat,200 mg/kg,12%
